The target of assay [1] is Sodium- and chloride-dependent GABA transporter 1 (Mus musculus) (UniProt P31648). Nature of the assay: Inhibition of NO711 binding to mouse GAT1 by MS-binding assay. Conditions: for inhibition: concentration not given here. Details: inhibition: concentration or dose not given beside the values. In a few lines:
(§1)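 Binding assay on murine GAT1 with unlabelled NO711 as marker, quantified by LC-MS/MS on a triple quadrupole instrument. Compounds were first screened at 100 μM. Those cutting NO711 binding by at least 50% were rated active and then given pKi values.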

Assay [2] shares this target. Nature of the assay: Inhibition of [3H]GABA uptake at GAT1 expressed in HEK cells. Further details: inhibition: concentration or dose not given beside the values. As to conditions: HEK293; for inhibition: concentration not given here.
The test system of assay [3] is Sodium- and chloride-dependent GABA transporter 2 (Mus musculus). Nature of the assay: Inhibition of [3H]GABA uptake at GAT2 expressed in HEK cells. Further details: inhibition: concentration or dose not given beside the values. Conditions: HEK293; for inhibition: concentration not given here.
In assay [4] the target is Sodium- and chloride-dependent GABA transporter 1 (Mus musculus) (UniProt P31648). The assay can be described thus: Remaining NO711 binding to mouse GAT1 by MS-binding assay.
Assay [5] concerns Sodium- and chloride-dependent GABA transporter 2 (Mus musculus). The assay can be described thus: Inhibition of [3H]GABA uptake at GAT2 expressed in HEK cells at 100 uM. Conditions: HEK293.
Assay [6] concerns Sodium- and chloride-dependent GABA transporter 3 (Mus musculus). Nature of the assay: Inhibition of [3H]GABA uptake at GAT3 expressed in HEK cells at 100 uM. As to conditions: HEK293.
Assay [7] concerns the target Sodium- and chloride-dependent GABA transporter 1 (Mus musculus) (UniProt P31648). The assay can be described thus: Inhibition of [3H]GABA uptake at GAT1 expressed in HEK cells at 100 uM. Conditions: HEK293.
Assay [8] has the same target. Nature of the assay: Inhibition of NO711 binding to mouse GAT1 at 100 uM by MS-binding assay. The procedure, abridged:
as §1

The subject of the next assay is HEK293. The assay can be described thus: Inhibition of [3H]GABA uptake at GAT4 expressed in HEK cells at 100 uM. Format: cell-based. The procedure, abridged: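 [³H]GABA uptake measured in HEK cells stably transfected with the individual murine GABA transporter subtypes GAT1–GAT4. Compounds were first screened at 100 μM, and results are given as % remaining GABA uptake (means). Those cutting uptake by at least 50% were rated active and then given pIC50 values.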

SMILES strings stand for the structures.

`O=C(NCc1ccccc1)C(CCO)N1CCC(Cc2ccccc2)CC1` (racemic): the inhibition came to 86% in assay [1], 75% in assay [2] and 49% in assay [3].
As for `O=C(NCc1ccc(Cl)cc1)C(CCO)N1CCN(C(c2ccc(F)cc2)c2ccc(F)cc2)CC1` (racemic), the remaining binding in assay [4] is 102%. Also, the figures for the pIC50 in [2] and in [3] were 4.14 and 4.35, respectively.
On to `COc1ccc(CNC(=O)C(CCO)N2CCN(C(c3ccccc3)c3ccccc3)CC2)cc1` (racemic), for which the results for the inhibition in assay [5] and in assay [6] were 78% and 61%, respectively.
As for `O=C(NCc1ccccc1Cl)C(CCO)N1CCN(C(c2ccccc2)c2ccccc2)CC1` (racemic), the figures for the inhibition in assay [7], in assay [5] and in assay [6] were 83%, 72% and 73%, respectively.
Consider `COc1ccc(CNC(=O)C(CCO)N2CCN(C(c3ccc(F)cc3)c3ccc(F)cc3)CC2)cc1` (racemic), for which the inhibition worked out at 101% in assay [1], 93% in assay [2] and 65% in assay [3].
For the molecule `NC(=O)C(CCO)N1CCNCC1` (racemic), the inhibition amounted to 84% in [2] and 110% in assay [3].
Turning to `O=C(NCc1ccccc1F)C(CCO)N1CCN(C(c2ccccc2)c2ccccc2)CC1` (racemic), the inhibition in [8] was 55%. For the same molecule, the pIC50 in assay [2] came out at 4.48; in assay [3] it was 4.33.
`Cc1ccc(CNC(=O)C(CCO)N2CCN(C(c3ccc(F)cc3)c3ccc(F)cc3)CC2)cc1` (racemic): the remaining binding in assay [4] amounted to 92%. For the same molecule, the pIC50 in [2] stood at 4.23; in assay [3], 4.44.
As to `O=C(NCc1ccc(F)cc1)C(CCO)N1CCN(C(c2ccc(F)cc2)c2ccc(F)cc2)CC1` (racemic), the remaining binding in assay [4] is 75%. The negative logarithm of the IC50 (pIC50) in [2] stood at 4.03; in [3], 4.13.
In the case of `O=C(NCc1ccccc1Cl)C(CCO)N1CCN(C(c2ccc(F)cc2)c2ccc(F)cc2)CC1` (racemic), in assay [4], the remaining binding was found to be 93%. Moreover, the pIC50 in [2] came to 4.2; in assay [3] it was 4.17.
On to `O=C(NCCc1ccccc1)C(CCO)N1CCN(C(c2ccc(F)cc2)c2ccc(F)cc2)CC1` (racemic), for which the inhibition came out at 98% in [1] and 69% in assay [2]. The molecule further returned a pIC50 in assay [3] of 4.43.
Consider `O=C(NCc1ccccc1F)C(CCO)N1CCN(C(c2ccc(F)cc2)c2ccc(F)cc2)CC1` (racemic), for which the remaining binding in [4] turned out to be 92%. For the same molecule, the figures for the inhibition in assay [2] and in assay [3] were 97% and 65%, respectively.
Consider `Cc1ccc(CNC(=O)C(CCO)N2CCN(C(c3ccccc3)c3ccccc3)CC2)cc1` (racemic), for which the remaining binding in assay [4] was determined as 61%.
Take `O=C(NCc1ccccc1)C(CCO)N1CCOCC1` (racemic): the values for the inhibition in assay [1], in [2] and in [3] were 95%, 113% and 98%, respectively.
As for `O=C(NCCc1ccccc1)C(CCO)N1CCN(C(c2ccccc2)c2ccccc2)CC1` (racemic), the inhibition worked out at 93% in [5] and 80% in assay [6].
The molecule `O=C(NCc1ccc(Cl)cc1)C(CCO)N1CCN(C(c2ccccc2)c2ccccc2)CC1` (racemic) came in with a pKi in [1] of 4.33. Besides, the pIC50 stood at 4.88 in assay [2] and 4.56 in [3].
Turning to `O=C(NCc1ccccc1)C(CCO)N1CCN(C(c2ccc(F)cc2)c2ccc(F)cc2)CC1` (racemic), the remaining binding in assay [4] amounted to 63%. Besides, the results for the negative logarithm of the IC50 (pIC50) in [2] and in assay [3] were 4.19 and 4.33, respectively.
In the case of `O=C(NCc1ccc(F)cc1)C(CCO)N1CCN(C(c2ccccc2)c2ccccc2)CC1` (racemic), the pKi in [1] stood at 4.82. The molecule further registered a pIC50 in assay [2] of 4.84. Besides, the inhibition in assay [5] is 52%.
As to `O=C(NCc1ccc(Cl)cc1)C(CCO)N1CCNCC1` (racemic), the inhibition was 79% in assay [2] and 98% in [3].
Turning to `O=C(NCc1ccccc1)C(CCO)N1CCNCC1` (racemic), the inhibition in assay [1] turned out to be 76%; in assay [2] it was 63%; in assay [3] it was 98%.
Regarding `NC(=O)C(CCO)N1CCN(C(c2ccc(F)cc2)c2ccc(F)cc2)CC1` (racemic), the inhibition in assay [1] was 106%; in [2], 66%; in assay [3], 84%.
With `NC(=O)C(CCO)N1CCN(C(c2ccccc2)c2ccccc2)CC1` (racemic), the remaining binding in assay [4] amounted to 98%. Besides, the inhibition in [6] worked out at 83%.
Take `O=C(NCc1ccccc1)C(CCO)N1CCN(C(c2ccccc2)c2ccccc2)CC1` (racemic): the inhibition in the assay on HEK293 came out at 54%; in assay [6], 46%. Also, in [1], the pKi came to 4.96. In addition, the negative logarithm of the IC50 (pIC50) in assay [2] worked out at 4.66; in assay [3] it was 4.47.

Broadly, the inhibition is the change of the read-out against control, counted positive when it falls. A word on the pIC50: it is −log10 of the IC50, conventionally taken in molar units. Broadly, the pKi is −log10 of the Ki, conventionally taken in molar units.

The values are drawn from ChEMBL document CHEMBL1649378, “Synthesis and biological evaluation of new derivatives of 2-substituted 4-hydroxybutanamides as GABA uptake inhibitors” (Eur J Med Chem, 2011).
